An excerpt weighted towards active compounds, which were near 1.4% of everything screened.
HNF4A DNA FP – change in binding of human HNF4 alpha to DNA; 0.3% of 360,000 active; activity change, % at 10 µM; P41235; HNF4a-FITC DNA binding, fluorescence polarization, 1 h; in the data active = activity change above about 30%, passing the limit was not always enough
TPT1 inh – C. albicans TPT1 enzyme inhibition; recombinant caTPT1, FP RNA substrate dephosphorylation; inhibition, % at 5 µM; AID 1962; 0.81% of 300,000 active;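 active = inhibition above the mean of all tested compounds plus 3 SD, set per screening campaign, cut at about 24% in these data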;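 note: plate controls were DMSO alone for no effect and ferristatin control at 100 nM for full effect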
IDE cell inh – cellular human IDE inhibition; inhibition, % at 5.59 µM; HEK cells, FAbetaB cleavage, fluorescence polarization; 0.41% of 320,000 active; P14735;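 active = percent inhibition above the average of all tested compounds plus 3 SD, set per screening campaign, cut at about 16% in these data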;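 note: IDE supplied by intact live HEK cells; FP after avidin binding of uncleaved biotin substrate so inhibition keeps polarization high; 0% = DMSO wells and 100% = 60 µM reference IDE inhibitor Ii1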
IDE act – IDE (human) activation, cell-based. P14735. HEK cells, FAbeta-B cleavage, fluorescence polarization; 0% vehicle, 100% cell-free pure enzyme wells. activation, % at 5.96 µM. 0.073% of 340,000 active. AID 493087;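 active = activation above the mean of all tested compounds plus 3 SD, set per screening campaign, cut at about 17% in these data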
CSN deneddyl inh – CSN deneddylation inhibition. Q92905. Purified CSN, SCF-Nedd8-OG deneddylation, fluorescence polarization. inhibition, % at 12.5 µM. 0.38% of 360,000 active. AID 651999;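 active = pattern-corrected inhibition above about 35%, with an unprinted fluorescence ratio check between 0.5 and 1.5, limit read from the data, passing the limit was not always enough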;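 note: 0% = enzyme with substrate and 100% = substrate without enzyme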
Target sequence (Q92905 whole entry, looked up, one chain of several): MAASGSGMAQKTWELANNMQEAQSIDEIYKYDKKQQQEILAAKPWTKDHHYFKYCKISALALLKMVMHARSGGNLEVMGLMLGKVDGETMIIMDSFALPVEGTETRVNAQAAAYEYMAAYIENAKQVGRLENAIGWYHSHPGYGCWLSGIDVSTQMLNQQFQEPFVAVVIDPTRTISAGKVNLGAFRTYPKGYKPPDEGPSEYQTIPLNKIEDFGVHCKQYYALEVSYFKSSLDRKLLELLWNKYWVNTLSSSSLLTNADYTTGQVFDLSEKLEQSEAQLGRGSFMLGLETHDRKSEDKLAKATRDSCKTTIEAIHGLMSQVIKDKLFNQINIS
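assay system = purified human Csn5 enzyme expressed in HEK293T cells | amount = 0.24 nM enzyme | buffer or medium = Tris/NaCl/DTT buffer, pH 7.5 | reagent = 10 nM SCFSkp2-Nedd8OG | compound = one concentration, 12.5 µM, 0.25% DMSO | times = 90 min reaction at room temperature | signal = FP | read-out basis = % inhibition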
TPT1 inh confirm – confirmation of Candida albicans TPT1 inhibitors; shares compounds with TPT1 inh; AID 2149; inhibition, % at 5 µM; 74% of 2,400 active; recombinant caTPT1, fluorescence polarization, RNase T1 coupled;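 active = inhibition above the primary screen limit, the mean inhibition of all tested compounds plus 3 SD, cut at about 25% in these data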
RNase T1 inh – counter-screen for TPT1 inhibitors: inhibitors of Aspergillus oryzae RNase T1 | shares compounds with TPT1 inh | RNase T1 cleavage, fluorescence polarization, 1536-well | inhibition, % at 5 µM | 83% of 2,400 active | AID 2153;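 active = inhibition above the solvent-only control well mean plus 3 SD, limit set per screening run, cut at about 23% in these data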;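 note: plate controls were DMSO wells with enzyme for no effect and wells without RNase T1 for full effect; inhibitors block cleavage so intact labeled substrate keeps polarization high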
Target sequence (P00651 whole entry, looked up): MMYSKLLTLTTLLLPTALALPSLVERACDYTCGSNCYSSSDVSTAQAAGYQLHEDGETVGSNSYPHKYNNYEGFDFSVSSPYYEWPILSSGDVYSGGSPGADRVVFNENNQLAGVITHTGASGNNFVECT
* marks the source's active call; other numbers are inactive results; x = no result given.

SMILES	HNF4A DNA FP	TPT1 inh	IDE cell inh	IDE act	CSN deneddyl inh	TPT1 inh confirm	RNase T1 inh
Nc1c(Cl)cc2c(c1Oc1ccccc1)C(=O)c1ccccc1C2=O	23	25*	4	1	11	30*	41*
Cc1ccc2nc(-c3cccc(Br)c3)c(Cc3ccccn3)n2c1	-6	x	x	x	-2	x	x
O=C1N/C(=C/c2ccc(N3CCOCC3)cc2)C(=O)N1Cc1ccc(F)cc1	-3	-5	0	3	2	x	x
CC(=O)c1cccc(NC(=O)c2cc(S(=O)(=O)N3CCCCC3)ccc2N2CCOCC2)c1	2	x	x	x	1	x	x
CN(C)N=Nc1ccc(-c2cn(Cc3ccccc3)cn2)cc1	-3	6	0	3	-6	x	x
Cc1cc2ncc(C(N)=O)cn2n1	4	83*	3	4	-8	7	11
Cc1cc(C)c2c(N)c(C(=O)c3ccc(Cl)cc3)sc2n1	1	-3	8	2	-9	x	x
CCCCCCCCN1C(=O)[C@H](CC(=O)NCCc2ccccc2OC)C[C@@]2(C(=O)OC)CC(C)(C)CC=C12	2	x	x	x	1	x	x
COc1cccc2sc3cc(C#Cc4ccccn4)ccc3c(=O)c12	-4	x	8	3	1	x	x
O=C1NC(=S)SC1=C1CCCC1	2	28*	6	0	17	17	25*
O=C(Nc1nccs1)c1ccc(N2C(=O)[C@@H]3[C@H](C2=O)[C@H]2C=C[C@@H]3C2)cc1	0	0	1	3	-2	x	x
CC1=[N+](C)N(c2ccccc2)C(=O)C1N=Cc1ccccc1Cl (stereo not drawn)	-2	-1	-4	3	-7	x	x
O=c1[nH]c2cc3c(cc2cc1CN(Cc1cccs1)Cc1nnnn1Cc1ccco1)OCCO3	-3	31*	11	-1	3	11	15
O=C(Cc1ccc(Cl)cc1)NNC(=S)NC(=O)c1cccnc1	3	35*	4	2	-2	45*	58*
Cc1cc(C)cc(N=Cc2[nH]c3ccc(Br)c(Cl)c3c2O)c1	27	121*	9	-51	-11	111*	111*
CC(/C=C/c1ccc(N(C)C)cc1)=N\N=C(/N)SC1CC(=O)N(c2ccc(C(=O)O)cc2)C1=O (stereo not drawn)	40*	26*	9	2	13	28*	43*
COC(=O)C[C@@H]1C=C[C@H](NC(=O)c2ccccc2)[C@@H](CO)O1	1	x	x	x	-2	x	x
O=c1nc(/C=C/c2cccn2-c2ccc([N+](=O)[O-])cc2)cc(C(F)(F)F)[nH]1	5	84*	1	6	18	47*	66*
CCc1c(C2CC2)ncn1Cc1cccc(-c2ccccc2)c1	1	x	x	x	3	x	x
Cc1ccc(NC(=O)CSc2nnc(CSc3nc(C)cc(C)n3)n2Cc2ccco2)c(C)c1	-4	1	3	-1	0	x	x
COc1ccc(/C=C2\CC/C(=C\c3ccc(OC)cc3OC)C2=O)c(OC)c1	124	148*	2	-8	79	148*	138*
Cc1cccc(N2CCN(C(=O)c3ccc4c(c3)NC(=O)C(CSCc3cccc(F)c3)N4)CC2C)c1 (stereo not drawn)	81*	98*	0	-5	33	99*	110*
Cc1cc(/C=C2/C(=N)N3C(c4ccccc4)=CSC3=NC2=O)c(C)n1-c1ccccc1	11	24*	0	-2	15	18	27*
CN1CCc2c(sc(NC(=O)c3ccc(S(=O)(=O)N4CCOCC4)cc3)c2C(N)=O)C1	48*	90*	2	-2	17	101*	111*
CCn1c(O)c(/C=N/N=C/c2ccc(OC)cc2)c2cc(C3=NNC(=O)CC3)ccc21	95*	47*	0	-5	89*	74*	86*
SMILES	HNF4A DNA FP	TPT1 inh	IDE cell inh	IDE act	CSN deneddyl inh	TPT1 inh confirm	RNase T1 inh
O=C(N/N=C/c1cccnc1)c1ccccc1Cl	-1	-1	0	2	-3	x	x
COc1ccc(Oc2cnc3ccccc3n2)cc1	-4	66*	3	2	1	4	5
Cc1cc2c(cc1C)-n1nnnc1C(N(Cc1ccccc1)Cc1ccccc1)C(=O)N2 (stereo not drawn)	0	x	x	x	1	x	x
C=CCc1c(C)nc(-c2ccccc2)nc1Nc1ccccc1O	9	25*	8	4	26	40*	52*
CCOc1cccc(/C=C(/C#N)c2nc3ccccc3[nH]2)c1OCC(=O)O	-1	-2	-19	2	1	x	x
Cc1ccc(C(=O)NNC(=O)CCCN2C(=O)/C(=C/c3ccccc3Cl)SC2=S)cc1	5	38*	16	3	5	7	12
O=C1CC(=O)N(CCc2ccccc2)C(=O)N1CCc1ccccc1	4	40*	4	0	0	5	9
O=C(N/N=C/c1ccc(-c2cccc(C(F)(F)F)c2)o1)c1ccccc1Br	6	39*	-1	-1	17	38*	49*
O=C1NC[C@H](CCCCN2C[C@H](Cc3ccc(O)cc3)N(CCc3ccccc3)C(=O)C2=O)N(CCC2CCCCC2)C1=O	-3	x	x	x	5	x	x
O=C1N=C(N2CCOCC2)S/C1=C/c1ccc(-c2ccc(F)cc2)o1	8	11	1	-5	6	x	x
Cc1sc2nc(CSc3ncn[nH]3)[nH]c(=O)c2c1C	0	1	-1	3	-10	x	x
CC(C)n1c(=O)c2ccccc2n1Cc1cn(-c2ccc(Cl)cc2)nn1	0	x	x	x	0	x	x
COc1ccc(N=NC2=C(O)CC(C)(C)CC2=O)c(OC)c1	51*	60*	-1	1	31	61*	75*
CCC(C)(C)NC(=O)C(c1ccc(OC)cc1)N(C(=O)CCC(=O)Nc1cc(C)on1)c1ccccc1F (stereo not drawn)	1	-1	5	1	0	x	x
CC(=O)C1CN(S(=O)(=O)c2ccc(C)cc2)C(c2ccccc2)CC1C (stereo not drawn)	0	x	x	x	-2	x	x
O=[N+]([O-])c1ccc(N2CCCCC2)cc1N1CCOCC1	3	25*	-2	0	4	9	12
Cc1cc(NC(=O)c2cc(-c3ccccn3)nc3ccccc23)no1	-2	0	9	1	-2	x	x
c1ccc(SC23CCCCN(CCC2)[C@]32CO2)cc1 (stereo partly drawn)	9	x	x	x	3	x	x
NC(=O)c1c(NC(=O)C2c3ccccc3Oc3ccccc32)sc2c1CCCCC2	-5	27*	5	-6	18	14	22*
O=C1c2ccccc2[C@@H]2CC(O)C(O)CCN12 (stereo partly drawn)	6	x	x	-1	-7	x	x
CCCCOCCCNC(=O)C[C@@H]1C[C@@]2(C(=O)OCC)CCCC=C2N(Cc2ccc3c(c2)OCO3)C1=O	-1	x	x	x	0	x	x
COc1ccccc1N1CCN(C(=O)c2ccc3c(c2)NC(=O)C(CSCc2ccccc2C)N3)CC1 (stereo not drawn)	x	75*	0	x	x	15	26*
O=C(O)CSc1nc2ccc(Cl)cc2[nH]1	-1	0	4	-2	-2	x	x
